In paper PMC11720871 (Results in chemistry, 2024):
Read-outs that look alike come from different tables or passages of the source.

How the values were obtained:
MDA-MB-231 VIM RFP cells [1] = assay: CCK-8 viability assay, cancer cells; assay type: cell-based, human; settings: read-out: IC50 Cancer MDA-MB-231 VIM RFP
Outline: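 MDA-MB-231 VIM RFP cells were grown in EMEM with 10% FBS, 0.01 mg ml−1 insulin, 10 μg ml−1 blasticidin S and 1% pen/strep at 37 °C, 5% CO2. Cells were seeded at 1.5 × 10^4 cells/well and exposed to 0–100 μM test compound, alone or with a fixed 50 μM BBC, for 24, 48 or 72 h. WST-8 (CCK-8) absorbance was read at 450 nm, and IC50 was taken from concentration–viability curves.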

MCF-10A cells = assay: CCK-8 viability assay, non-cancer cells; assay type: cell-based, human; settings: read-out: IC50 Non-cancer MCF-10A
[2] = test system: Caspase 3/7 in MDA-MB-231 VIM RFP cells; assay: Caspase-Glo 3/7 luminescence assay; assay type: cell-based, human; settings: complex 20 μM and/or BBC 50 μM, 24 h
Outline: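 Cells were seeded at 1.5 × 10^4 cells/well and treated for 24 h with 20 μM complex and/or 50 μM BBC. Caspase-Glo 3/7 reagent was added and luminescence read. Mean ± SE, n = 3.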

[3] = test system: p-MLKL in MDA-MB-231 VIM RFP cells; assay: Western blot analysis of p-MLKL; assay type: cell-based, human; settings: complex 20 μM and/or BBC 50 μM, 24 h; relative to GAPDH
Outline: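 Cells were plated at 1 × 10^6 cells/mL in 6-well plates and treated 24 h with 20 μM complex and/or 50 μM BBC. RIPA lysates were BCA-normalised, and equal protein was run on 10% SDS-PAGE (100 V, 2 h) and transferred to nitrocellulose (60 V, 90 min). After TBS blocking for 30 min, p-MLKL and GAPDH primaries were applied overnight at 4 °C, then Alexa Fluor Plus 488 secondary for 1 h at RT. Band densitometry was expressed relative to GAPDH.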

MDA-MB-231 VIM RFP cells [4] = assay: Cell cycle analysis by flow cytometry; assay type: cell-based, human; settings: complex 20 μM and/or BBC 50 μM, 24 h
Outline: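 Cells were plated at 1 × 10^6 cells/mL in 6-well plates and treated 24 h with 20 μM complex and/or 50 μM BBC. They were washed in PBS, fixed in ice-cold 70% EtOH at 4 °C for 2 h, washed again and stained with DAPI. Flow cytometry read at 450/50 nm, and G1, S and G2 fractions were gated. Triplicate; mean + std. err.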

[5] = test system: breast cancer MCF-7 cells; settings: single agent; cited from earlier work
[6] = test system: non-cancer human prostate epithelial cells; settings: berberine 10–100 μM; cited from earlier work
pregnant rats = settings: high dose (500–600 times more than human dosage); cited from earlier work
[7] = test system: human cervical cancer HeLa cells; settings: cited from earlier work
MDA-MB-231 cells = settings: 48 h of treatment; cited from earlier work
[8] = test system: prostate cancer PC3 cells; settings: cited from earlier work
BT549 cells = settings: 48 h of treatment; cited from earlier work

COc1ccc2cc3[n+](cc2c1OC)CCc1cc2c(cc1-3)OCO2 [Berberine chloride (BBC), berberine chloride]
IC50 (MDA-MB-231 VIM RFP cells [1]; Homo sapiens, MDA-MB-231, 24 h): 48.3 ± 2.4 µM
IC50 (MDA-MB-231 VIM RFP cells [1]; Homo sapiens, MDA-MB-231, 48 h): 31.8 ± 2.6 µM
IC50 (MDA-MB-231 VIM RFP cells [1]; Homo sapiens, MDA-MB-231, 72 h): 25.6 ± 1.9 µM
IC50 (MCF-10A cells; Homo sapiens, MCF-10A, 24 h): > 100 µM
IC50 (MCF-10A cells; Homo sapiens, MCF-10A, 48 h): > 100 µM
IC50 (MCF-10A cells; Homo sapiens, MCF-10A, 72 h): 92.3 ± 1.4 µM
Caspase 3/7 activity (luminescence) [2]: activation in caspase 3/7
p-MLKL level, western blot [3]: low level of p-MLKL
Fraction of cells in G2 phase (MDA-MB-231 VIM RFP cells [4]): 33.8%

N.N.[Cl][Pt][Cl] [Cisplatin]
IC50 [5]: 49.5 ± 1.62 µM
IC50 (MDA-MB-231 VIM RFP cells [1]; 24 h incubation, CCK-8): 28.1 ± 2.4 µM
IC50 (MDA-MB-231 VIM RFP cells [1]; 48 h incubation, CCK-8): 24.7 ± 2.6 µM
IC50 (MDA-MB-231 VIM RFP cells [1]; 72 h incubation, CCK-8): 22.2 ± 1.8 µM
IC50 (MCF-10A cells; 24 h incubation, CCK-8): 41.2 ± 1.9 µM
IC50 (MCF-10A cells; 48 h incubation, CCK-8): 34.2 ± 2.7 µM

COc1ccc2cc3[n+](cc2c1OC)CCc1cc2c(cc1-3)OCO2 [berberine]
Cytotoxic effect [6]: did not show a significant cytotoxic effect
IC50 [5]: 52.2 ± 1.59 µM
Reproductive toxicity (pregnant rats): no significant reproductive toxicity
Enhancement of toxicity of berberine when combined with cisplatin ([7]; berberine 50 μg/mL combined with 5 μM of cisplatin): around 54%
Cytotoxic effect ([7]; dose of 50 μg/mL): significant cytotoxic effect
IC50 (MDA-MB-231 cells): 18.525 ± 6.139 µg/mL
Cell cycle arrest ([8]; 10 μM): induced G0/G1 cell cycle arrest
Cell cycle arrest ([8]; 50 μM): inhibited the cell cycle at G2/M phase
IC50 (BT549 cells): 16.575 ± 1.219 µg/mL
